Screening results: PubChem BioAssay, several laboratories
ARNT TACC3 PPI: disrupts binding between human ARNT and TACC3. inhibition, % at 9.99 µM. Q9Y6A5. AID 623870. AlphaScreen His-ARNT PAS-B/GST-TACC3 binding, luminescence; TACC3 fragment carries E629A point mutation. actives 0.66% (n = 390,000);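 active means mean inhibition of replicates at least 50% and at least half of replicates each reaching 50%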;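 further: 0% = complete ARNT plus TACC3 wells and 100% = ARNT alone without TACC3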
TCR-CD3 inh: inhibitors of human TCR-CD3 interaction; TAMRA-labeled TCR probe fluorescence, biochemical; inhibition, % at 9.4 µM; actives 0.37% (n = 360,000); in the data active means inhibition above about 19%;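 further: recombinant mutant TCR 2C K166C tagged with TAMRA read by polarization; 0% = receptor in buffer alone and 100% = receptor with positive control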
SIAE primary: human SIAE inhibition, primary screen; AID 1053197; actives 0.69% (n = 370,000); SIAE FP-Rh probe binding, fluorescence polarization; inhibition, % at 9.66 µM;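 active means inhibition above a cutoff: mean of compounds within the control limits plus 3 SD of those, cut at about 17% in these data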;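 further: 0% = plate median of compound wells and 100% = probe without SIAE protein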
HTRA1 inh: blocks human HTRA1 serine peptidase. recombinant HTRA1, FP-rhodamine activity-based probe, fluorescence polarization. inhibition, % at 5.96 µM. actives 0.5% (n = 340,000). Q92743; in the data active means inhibition above about 36%;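 further: 0% = enzyme with DMSO and 100% = wells lacking enzyme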
ABHD4 inh: ABHD4 (mouse) inhibition, primary FP screen. actives 0.54% (n = 370,000). purified mABHD4, FP-Rh probe fluorescence polarization. inhibition, % at 8.92 µM. Q8VD66;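 active means inhibition exceeding the mean over every tested compound plus 3 SD, cut at about 30% in these data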;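 further: 0% = plate median of compound wells and 100% = S159A mutant with DMSO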
Target sequence (Q8VD66 whole entry, looked up): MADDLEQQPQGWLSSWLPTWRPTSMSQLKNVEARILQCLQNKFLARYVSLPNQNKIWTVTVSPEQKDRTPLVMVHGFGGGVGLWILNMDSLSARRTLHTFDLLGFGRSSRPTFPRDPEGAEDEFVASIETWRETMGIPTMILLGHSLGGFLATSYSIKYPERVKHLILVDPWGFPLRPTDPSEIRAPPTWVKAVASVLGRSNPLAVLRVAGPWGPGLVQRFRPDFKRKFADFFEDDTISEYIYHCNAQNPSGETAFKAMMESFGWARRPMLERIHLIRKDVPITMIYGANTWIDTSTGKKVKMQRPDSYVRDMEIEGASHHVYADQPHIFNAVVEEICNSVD
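Doses – 8.92 µM, single dose · Material – wild-type mouse ABHD4 protein · Replication – single well per compound (singlicate) · Measure – percent inhibition of probe binding, normalized to plate controls · Schedule – 45 min compound pre-incubation plus 60 min probe step, 25 °C · Detection – fluorescence polarization with parallel and perpendicular emission, 525/598 nm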
AlphaScreen ctr: AlphaScreen artifact in ARNT/TACC3 counter-screen | shares compounds with ARNT TACC3 PPI | actives 50% (n = 1,200) | His-ARNT PASB-GST AlphaScreen artifact counter-screen, luminescence | AC50, µM (top dose mostly 68 µM), for inactives: at the top dose activity change, negative = signal decrease;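 active means every separate test run was called active for a drop in luminescence, with AC50 within twice the top valid dose, actives reach about 71 µM in these data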
* = called active by the depositor; . = not tested or not shown; + = active, no number; [ ] = another dose, or the depositor's remark. Hits are enriched below; roughly 1.8% of the tested compounds scored in any of these assays.

SMILES	ARNT TACC3 PPI	TCR-CD3 inh	SIAE primary	HTRA1 inh	ABHD4 inh	AlphaScreen ctr
NS(=O)(=O)c1ccc(N/N=C/c2cn(-c3ccccc3)nc2-c2cccs2)c([N+](=O)[O-])c1	-1	5	-6	-2	4	.
O=c1ccc(-c2ccc(S(=O)(=O)Nc3ccc(F)cc3)s2)n[nH]1	50*	0	-2	0	0	-9%
Cc1cc(C)c(S(=O)(=O)N2CCCC2=O)c(C)c1N(C)S(C)(=O)=O	9.2*	4	-1	1	5	-5%
O=C(Nc1nc(-c2ccncc2)cs1)c1ccc(S(=O)(=O)N2CCOCC2)cc1	3	1	-7	-9	-11	.
CC(=O)NC(c1ccco1)c1cc(Cl)c2ccccc2c1O (stereo unspecified)	6	-8	11	-1	8	.
Cc1ccc(-n2c(SCC(N)=O)nnc2-c2cccnc2)c(C)c1	1	9	4	5	5	.
C[C@@H]1CN([C@H](C)CO)C(=O)Cc2cc(N(C)C)ccc2O[C@H]1CN(C)Cc1ccc(Oc2ccccc2)cc1	52*	.	.	.	.	15µM*
CCCCN(CCCC)C(=S)N/N=C/c1c(C)[nH]n(-c2ccccc2)c1=O	2	-1	-9	0	10	.
COc1ccc(NC(=O)N[C@@H]2CC[C@H](CCn3cc(-c4ccccn4)nn3)O[C@H]2CO)cc1	59*	.	.	.	.	50µM*
CC(C)C1Cc2c(sc3ncnc(NN)c23)CO1 (stereo unspecified)	61*	-2	-4	0	0	17µM*
CC(C)(C)c1ccc(OCCNC(=O)c2ncn[nH]2)cc1	77*	7	-1	-3	-10	-16%
C[C@H](CO)N1C[C@H](C)[C@H](CN(C)C(=O)Nc2cccc3ccccc23)Oc2ccc(NC(=O)CCN3CCOCC3)cc2CC1=O	-4	.	.	.	.	.
CCN1[C@H](C(=O)NCCN2CCCCC2)[C@@H](CO)[C@@H]2Cn3c(ccc(-c4ccc(OC)cc4)c3=O)[C@@H]21	6	.	.	.	.	.
O=C(O)c1ccc2c(c1)C1C=CCC1C(c1cc3c(cc1Br)OCO3)N2 (stereo unspecified)	2	5	5	7	-7	.
COc1ccc(S(=O)(=O)N2CCOC2CNC(=O)C(=O)NCCCn2ccnc2)cc1OC (stereo unspecified)	59*	-7	-5	7	4	-23%
O=c1c(O)c(-c2ccccc2)oc2cc(O)cc(O)c12	-1	-3	14	17	4	.
COc1ccccc1-c1nnc(NC(=O)Cc2ccccc2)o1	54*	9	-4	8	-2	-23%
CC(C)COc1ccc(C(=O)OCCN2CCOCC2)cc1	-6	-1	-2	0	-5	.
C[C@@H]1CN([C@@H](C)CO)C(=O)c2cc(NC(=O)C3CC3)ccc2O[C@H]1CN(C)C(=O)Nc1ccc(F)cc1	55*	.	.	.	.	-5%[42 µM]
C[C@H](O)C#Cc1cnc2c(c1)C(=O)N([C@@H](C)CO)C[C@H](C)[C@H](CN(C)C(=O)Cc1ccccn1)O2	12	.	.	.	.	.
Nn1c(SC/C=C/c2ccccc2)nnc1-c1ccccn1	54*	8	6	-3	-7	60µM*
CO[C@H]1CN(C)C(=O)c2ccc(NC(=O)C3CCC3)cc2OC[C@H](C)N(Cc2ccncc2)C[C@H]1C	-6	.	.	.	.	.
O=C1C2CCCCN2C(=O)N1CCCCN1CCN(c2cccc(Br)c2)CC1 (stereo unspecified)	+	1	-5	3	1	-13%
O=C(NCCCn1ccnc1)C(=O)NCC1OCCN1S(=O)(=O)c1ccc(F)cc1 (stereo unspecified)	58*	10	4	6	-4	32µM*
COc1ccc(-c2nc3c(c(SCC(=O)Nc4cccc(O)c4)n2)Cc2c(CO)cnc(C)c2O3)cc1	-14	16	-79	-131	-119	.
SMILES	ARNT TACC3 PPI	TCR-CD3 inh	SIAE primary	HTRA1 inh	ABHD4 inh	AlphaScreen ctr
CC(=O)Nc1cccc(C(=O)NNC(=O)c2ccc(NS(=O)(=O)c3cccs3)cc2)c1	.	1	2	4	1	.
Nc1nc(-c2ccccn2)nc(N)c1Cc1ccccc1F	67*	7	-1	26	3	22µM*
N#Cc1cccc(NC(=O)Nc2cccs2)c1	-3	-12	10	0	-3	.
C#CCOc1ccc(OC)cc1C(c1c(C)[nH][nH]c1=O)c1c(C)[nH][nH]c1=O	37*	.	.	8	.	2%
C[C@@H](NC(=O)C[C@@H]1C=C[C@H](NC(=O)C2CC2)[C@@H](CO)O1)c1ccccc1	11	.	.	.	.	.
O=C(N[C@@H]1CC[C@@H](CCn2cc(-c3ccccn3)nn2)O[C@H]1CO)c1ccc(F)cc1	75*	.	.	.	.	47µM*
NNC(=O)c1cccc(S(=O)(=O)Nc2cccc(C(F)(F)F)c2)c1	-9	1	-74	-3	2	.
C/C(=N/NC(=O)c1ccncc1)c1cc2ccc(O)cc2oc1=O	57*	7	3	5	3	-8%
O=C(C1=C(O)C(=O)N(CCCn2ccnc2)C1c1ccccc1)c1ccco1 (stereo unspecified)	-6	.	.	4	.	.
CCCN(C(=O)Cc1nc(N)n[nH]1)C1(C(=O)Nc2ccccc2C)CCCCC1	50*	-4	3	2	2	-13%
O=C(N[C@@H]1CC[C@H](CCn2cc(-c3ccccn3)nn2)O[C@@H]1CO)c1cccnc1	89*	.	.	.	.	34µM*
O=C(CSc1ccc(-c2ccccn2)nn1)NCc1ccc(Cl)cc1	53*	-1	-4	20	-2	69µM*
COc1cccc(CNC(=O)CSc2ccc(-c3ccccn3)nn2)c1	66*	-3	1	4	4	61µM*
C[C@@H]1CN([C@@H](C)CO)C(=O)Cc2cc(NC(=O)C3CCCCC3)ccc2O[C@H]1CN(C)S(=O)(=O)c1ccc(F)cc1	-4	.	.	.	.	.
Fc1ccc(/C=N/Nc2ncnc3nc[nH]c23)cc1F	52*	-4	-1	1	-1	-11%
CCOc1ccc(Nc2cc3n(c(=O)n2)CCc2cc(OC)c(OC)cc2-3)cc1	43*	-7	-7	-8	3	-16%
O=C(N[C@H]1CC[C@@H](CCn2cc(-c3ccccn3)nn2)O[C@H]1CO)c1cccnc1	69*	.	.	.	.	26µM*
COc1ccc(-c2cc(NCc3ccccn3)n3ncnc3n2)cc1	52*	2	1	-1	-15	-1%
COc1ccc(NC(=O)N[C@H]2CC[C@H](CC(=O)NCc3ccccn3)O[C@H]2CO)cc1	25	.	.	.	.	.
COc1ccc(S(=O)(=O)N[C@@H]2CC[C@H](CC(=O)N3CCC(Cc4ccccc4)CC3)O[C@H]2CO)cc1	4	.	.	.	.	.
